Measurements published in ChEMBL document CHEMBL1137229, “Structural characterization and pharmacology of a potent (Cys101-Cys119, Cys110-Cys117) bicyclic agouti-related protein (AGRP) melanocortin receptor antagonist” (J Med Chem, 2004).
Bridge positions count the residues as written; N and C are the ends. Peptide text beside a SMILES is read from it.

Key:
Melanocortin receptor 3 [1] = target: T1, Melanocortin receptor 3 (Mus musculus, UniProt P33033); assay: Antagonistic activity against mouse Melanocortin 3 Receptor; type: functional; details: read-out: pA2 (converted)
T1 sequence (P33033 whole entry): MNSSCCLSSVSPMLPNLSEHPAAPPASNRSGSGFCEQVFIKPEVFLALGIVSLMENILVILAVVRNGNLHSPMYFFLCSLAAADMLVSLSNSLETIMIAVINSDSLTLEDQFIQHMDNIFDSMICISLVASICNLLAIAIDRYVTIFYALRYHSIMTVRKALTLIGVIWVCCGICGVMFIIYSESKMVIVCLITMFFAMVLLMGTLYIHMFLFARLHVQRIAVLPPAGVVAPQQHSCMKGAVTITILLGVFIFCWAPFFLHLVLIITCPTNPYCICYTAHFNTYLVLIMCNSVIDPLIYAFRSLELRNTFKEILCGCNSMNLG
Summary of the method: (§1)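 Same HEK-293 CRE/β-galactosidase cAMP reporter system as the agonist assay, with a 6 h stimulation in IBMX-containing medium and normalization to protein and forskolin. Antagonism measured as the dose-dependent shift of the MTII agonist response, ligand up to 10 μM. pA2 derived by Schild analysis. Mean ± SEM of at least three independent experiments.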

Melanocortin receptor 3 [2] = target: T1, Melanocortin receptor 3; assay: Displacement of [125I]-hAGRP(87-132) from mouse Melanocortin 3 Receptor
Summary of the method: (§2)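 Whole HEK-293 cells stably expressing mouse receptor, plated a day before at 0.1–0.3 × 10^6 cells/well. Chloramine-T-iodinated [125I]hAGRP(87–132) at 100000 cpm/well displaced by ligand. Nonspecific binding defined with 10^-6 M hAGRP(87–132). IC50 from nonlinear least-squares fit, or percent specific binding displaced at 10 μM. Duplicate points, at least two independent experiments, SD reported.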

[3] = target: Melanocyte-stimulating hormone receptor (Mus musculus, UniProt Q01727); assay: Agonistic activity against mouse Melanocortin 1 Receptor; type: functional
Chain of Melanocyte-stimulating hormone receptor (Q01727 whole entry): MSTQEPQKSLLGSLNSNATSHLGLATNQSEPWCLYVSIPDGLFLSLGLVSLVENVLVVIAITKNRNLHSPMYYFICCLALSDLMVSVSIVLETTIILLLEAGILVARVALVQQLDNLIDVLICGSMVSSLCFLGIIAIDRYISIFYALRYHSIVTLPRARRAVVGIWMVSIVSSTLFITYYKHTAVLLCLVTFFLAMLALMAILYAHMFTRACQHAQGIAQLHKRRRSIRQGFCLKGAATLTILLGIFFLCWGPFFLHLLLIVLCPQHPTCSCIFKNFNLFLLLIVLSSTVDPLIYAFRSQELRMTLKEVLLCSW
Summary of the method: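 HEK-293 cells stably expressing the receptor (G418 selection), transiently transfected with a CRE/β-galactosidase reporter. Lysates read with ONPG at OD405 and normalized to protein content and forskolin (10^-4 M) response. EC50 from nonlinear least-squares fit, at least three independent experiments.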

Melanocortin receptor 4 [4] = target: T2, Melanocortin receptor 4 (Mus musculus, UniProt P56450); assay: Displacement of [125I]-hAGRP(87-132) from mouse Melanocortin 4 Receptor; summary of the method: as §2
T2 sequence (P56450 whole entry): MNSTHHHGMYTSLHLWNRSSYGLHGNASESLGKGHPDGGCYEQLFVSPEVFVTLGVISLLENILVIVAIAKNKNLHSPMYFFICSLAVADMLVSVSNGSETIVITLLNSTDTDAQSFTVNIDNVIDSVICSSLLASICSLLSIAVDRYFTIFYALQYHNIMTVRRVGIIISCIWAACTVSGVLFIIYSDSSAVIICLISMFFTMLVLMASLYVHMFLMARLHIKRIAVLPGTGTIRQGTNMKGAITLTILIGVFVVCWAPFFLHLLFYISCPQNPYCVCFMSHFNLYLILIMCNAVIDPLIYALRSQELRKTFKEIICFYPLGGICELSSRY

Melanocortin receptor 4 [5] = target: T2, Melanocortin receptor 4; assay: Antagonistic activity against mouse Melanocortin 4 Receptor; type: functional; details: read-out: pA2 (converted); summary of the method: as §1

SMILES: CC[C@@H]1NC(=O)[C@H](N)CSSC[C@@H](C(=O)N[C@@H](CCCN=C(N)N)C(=O)N[C@@H](CCCCN)C(=O)N[C@@H](CC(C)C)C(=O)O)NC(=O)[C@H](Cc2ccc(O)cc2)NC(=O)[C@H]2CSSC[C@H](NC(=O)[C@@H](Cc3ccc(O)cc3)NC(=O)[C@H](CC)NC(=O)[C@H]([C@@H](C)O)NC(=O)[C@@H](C)NC(=O)[C@H](CC)NC(=O)[C@@H]3CCCN3C(=O)[C@@H](CC(=O)O)NC1=O)C(=O)N[C@H](CCCN=C(N)N)C(=O)N[C@@H](Cc1ccccc1)C(=O)N[C@H](Cc1ccccc1)C(=O)N[C@@H](CC(N)=O)C(=O)N[C@H](C)C(=O)N[C@@H](Cc1ccccc1)C(=O)N2
- Kb (Melanocortin receptor 3 [1]): 158 nM
- IC50 (Melanocortin receptor 3 [2]): 140 nM

SMILES: CC[C@@H]1NC(=O)[C@H]([C@@H](C)O)NC(=O)[C@H](C)NC(=O)[C@H](CC)NC(=O)[C@@H]2CCCN2C(=O)[C@H](CC(=O)O)NC(=O)[C@H](CC)NC(=O)[C@@H](N)CSSC[C@@H](C(=O)N[C@@H](CCCN=C(N)N)C(=O)N[C@@H](CCCCN)C(=O)N[C@@H](CC(C)C)C(=O)O)NC(=O)[C@H](Cc2ccc(O)cc2)NC(=O)[C@@H]2CSSC[C@H](NC(=O)[C@H](Cc3ccc(O)cc3)NC1=O)C(=O)N[C@@H](CCCN=C(N)N)C(=O)N[C@@H](Cc1ccccc1)C(=O)N[C@@H](Cc1ccccc1)C(=O)N[C@@H](CC(N)=O)C(=O)N[C@@H](C)C(=O)N[C@@H](Cc1ccccc1)C(=O)N2
- EC50 [3]: 1460 nM
- IC50 (Melanocortin receptor 4 [4]): 10 nM
- Kb (Melanocortin receptor 4 [5]): 31.6 nM

SMILES: C[C@@H]1NC(=O)[C@H](CC(N)=O)NC(=O)[C@H](Cc2ccccc2)NC(=O)[C@H](Cc2ccccc2)NC(=O)[C@H](CCCNC(=N)N)NC(=O)[C@@H](NC(=O)[C@@H](N)Cc2ccc(O)cc2)CSSC[C@@H](C(=O)N[C@@H](Cc2ccc(O)cc2)C(N)=O)NC(=O)[C@H](Cc2ccccc2)NC1=O (H-YCRFFNAFCY-NH2; disulfide 2-9)
- EC50 [3]: 5120 nM
- IC50 (Melanocortin receptor 4 [4]): 275 nM
- IC50 (Melanocortin receptor 3 [2]): 11700 nM
- Kb (Melanocortin receptor 4 [5]): 158 nM
